Measured values reported in ChEMBL document CHEMBL4330067, “Synthesis and mechanistic studies of diketo acids and their bioisosteres as potential antibacterial agents” (Eur J Med Chem, 2019).
Values after ≈ are worked out from the molar mass of the structure shown. Active and inactive are the calls of the source. The calls are words filed in the database; no cut-off is given here.

What was measured:
Escherichia coli [1] = experiment: Antibacterial activity against Escherichia coli MRC24 after overnight incubation; format: functional
Summary of the method: (§1)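 Multidrug-resistant E. coli isolates in Luria broth, test range 8 to 1024 µg/mL (ciprofloxacin 0.49 to 63.3 µg/mL). Inoculum 10 µL of a 1000-fold diluted 0.1 OD600 culture, incubated overnight at 37 °C. OD read at 600 nm. % inhibition = (a−b)/a×100, with media and compound-colour blanks subtracted.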

Escherichia coli [2] = experiment: Synergistic antibacterial activity against Escherichia coli MRA11 after 18 hrs in presence of ciprofloxacin by checkerboard method; format: functional; details: MRA11, 18 h
Summary of the method: (§2)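 Checkerboard combination with ciprofloxacin in Mueller-Hinton broth: compound 1024 to 16 µg/mL crossed with ciprofloxacin 128 to 2 µg/mL. Inoculum 5×10⁵ CFU/mL suspension, 18 h at 37 °C. Fractional inhibitory concentration index derived from the combination.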

CHO [3] = experiment: Cytotoxicity against CHO cells at 300 ug/mL after 48 hrs by MTT assay; format: cell-based, Cricetulus griseus; details: chinese hamster
Summary of the method: (§3)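 MTT assay: cells maintained in DMEM with 10% FBS and penicillin/streptomycin at 37 °C, 5% CO2. Seeded at approx. 2×10⁴ cells/well, 24 h before treatment, then exposed to 10 to 400 µg/mL for 48 h at 37 °C. MTT (5 mg/mL stock in PBS) added for 4 h, formazan dissolved in DMSO, A570 read. Triplicate wells; viability given relative to untreated cells.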

Escherichia coli [4] = experiment: Synergistic antibacterial activity against Escherichia coli MRA11 assessed as ciprofloxacin MIC at 16 to 1024 ug/mL after 18 hrs by checkerboard method; format: functional; details: MRA11, 18 h; summary of the method: as §2
Escherichia coli [5] = experiment: Synergistic antibacterial activity against Escherichia coli MRC17 assessed as ciprofloxacin MIC at 16 to 1024 ug/mL after 18 hrs by checkerboard method; format: functional; details: MRC17, 18 h; summary of the method: as §2
Streptococcus pneumoniae [6] = experiment: Antibacterial activity against Streptococcus pneumoniae MTCC 655 after 24 hrs by broth dilution assay; format: functional; details: MTCC 655, 24 h
Summary of the method: (§4)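 Broth dilution per NCCLS in nutrient broth, serial dilutions 1000 to 7.8 µg/mL, DMSO below 4% final. Inoculum approx. 2.5×10⁶ cells/mL, 37 °C with shaking at 150 rpm for 24 h. MIC taken as the lowest concentration with no visible growth. Ciprofloxacin served as positive control.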

Escherichia coli [7] = experiment: Antibacterial activity against Escherichia coli MRC17 at 512 ug/mL after 24 hrs by broth dilution assay relative to control; format: functional; summary of the method: as §1
Escherichia coli [8] = experiment: Antibacterial activity against Escherichia coli MRC17 after overnight incubation; format: functional; summary of the method: as §1
Escherichia coli [9] = experiment: Antibacterial activity against Escherichia coli MROB11 at 512 ug/mL after 24 hrs by broth dilution assay relative to control; format: functional; summary of the method: as §1
Escherichia coli [10] = experiment: Antibacterial activity against Escherichia coli MRA11 after overnight incubation; format: functional; summary of the method: as §1
Escherichia coli [11] = experiment: Synergistic antibacterial activity against Escherichia coli MRAE33 assessed as fractional inhibitory concentration index after 18 hrs in presence of ciprofloxacin by checkerboard method; format: functional; summary of the method: as §2
Streptococcus pneumoniae [12] = experiment: Inhibition of Streptococcus pneumoniae methionine aminopeptidase 1A at 100 uM using Met-AMC as substrate relative to control
Summary of the method: (§5)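 Purified MetAP at 4 µM in 50 mM HEPES with 150 mM KCl and CoCl2 at 3 molar equivalents of enzyme. pH 7.5 for SpMetAP1a and EfMetAP1a, pH 8.0 for HsMetAP1b. Substrate L-Met-AMC at 50, 100 and 150 µM. Compounds (10 mM DMSO stocks) tested over 1 to 120 µM for % inhibition; Ki by Dixon method.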

Escherichia coli [13] = experiment: Synergistic antibacterial activity against Escherichia coli MRAE33 after 18 hrs in presence of ciprofloxacin by checkerboard method; format: functional; details: MRAE33, 18 h; summary of the method: as §2
Pseudomonas aeruginosa = experiment: Antibacterial activity against Pseudomonas aeruginosa MTCC 2453 after 24 hrs by broth dilution assay; format: functional; details: MTCC 2453, 24 h; summary of the method: as §4
Escherichia coli [14] = experiment: Synergistic antibacterial activity against Escherichia coli MRC17 after 18 hrs in presence of ciprofloxacin by checkerboard method; format: functional; details: MRC17, 18 h; summary of the method: as §2
Salmonella typhimurium = experiment: Antibacterial activity against Salmonella typhimurium MTCC 3224 after 24 hrs by broth dilution assay; format: functional, Salmonella enterica subsp. enterica serovar Typhimurium; details: Salmonella enterica, MTCC 3224, 24 h; summary of the method: as §4
[15] = Inhibition of Streptococcus pneumoniae methionine aminopeptidase 1A using Met-AMC as substrate by Dixon method; summary of the method: as §5
Escherichia coli [16] = experiment: Antibacterial activity against Escherichia coli MRA11 at 512 ug/mL after 24 hrs by broth dilution assay relative to control; format: functional; summary of the method: as §1
Enterococcus faecalis [17] = experiment: Inhibition of Enterococcus faecalis methionine aminopeptidase 1A at 100 uM using Met-AMC as substrate relative to control; summary of the method: as §5
[18] = Inhibition of Enterococcus faecalis methionine aminopeptidase 1A using Met-AMC as substrate by Dixon method; summary of the method: as §5
Homo sapiens = species on record: Homo sapiens; experiment: Inhibition of human methionine aminopeptidase 1B at 100 uM using Met-AMC as substrate relative to control; summary of the method: as §5
Escherichia coli [19] = experiment: Antibacterial activity against Escherichia coli MROB11 after overnight incubation; format: functional; summary of the method: as §1
CHO [20] = experiment: Cytotoxicity against CHO cells at 50 ug/mL after 48 hrs by MTT assay; format: cell-based, Cricetulus griseus; details: chinese hamster; summary of the method: as §3
[21] = Inhibition of Mycobacterium tuberculosis methionine aminopeptidase 1C using Met-AMC as substrate by Dixon method
Escherichia coli [22] = experiment: Synergistic antibacterial activity against Escherichia coli MRA11 assessed as fractional inhibitory concentration index after 18 hrs in presence of ciprofloxacin by checkerboard method; format: functional; summary of the method: as §2
Escherichia coli [23] = experiment: Antibacterial activity against Escherichia coli MRAE26 at 1024 ug/mL after 24 hrs by broth dilution assay relative to control; format: functional; summary of the method: as §1
Escherichia coli [24] = experiment: Antibacterial activity against Escherichia coli MRAE44 after overnight incubation; format: functional; summary of the method: as §1
[25] = test system: Mycobacterium tuberculosis; experiment: Inhibition of Mycobacterium tuberculosis methionine aminopeptidase 1C at 100 uM using Met-AMC as substrate relative to control
Summary of the method: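 Purified MtMetAP1c (4 µM) in 50 mM Hepes pH 7.5 with 150 mM KCl and CoCl2 at three molar equivalents of enzyme. Substrate was L-Met-AMC at 50, 100 or 150 µM. Compounds came from 10 mM DMSO stocks. Percent inhibition was taken against the uninhibited control.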

Enterococcus faecalis [26] = experiment: Antibacterial activity against Enterococcus faecalis MTCC 439 after 24 hrs by broth dilution assay; format: functional; details: MTCC 439, 24 h; summary of the method: as §4
Klebsiella pneumoniae = experiment: Antibacterial activity against Klebsiella pneumoniae ATCC 700603 after 24 hrs by broth dilution assay; format: functional; details: Klebsiella pneumoniae, 700603, 24 h; summary of the method: as §4
[27] = Cytotoxicity against CHO cells assessed as cell viability at 100 ug/mL after 48 hrs by MTT assay relative to control; format: cell-based, Cricetulus griseus; details: chinese hamster, read-out: Activity; summary of the method: as §3
Escherichia coli [28] = experiment: Synergistic antibacterial activity against Escherichia coli MRC17 assessed as fractional inhibitory concentration index after 18 hrs in presence of ciprofloxacin by checkerboard method; format: functional
Summary of the method: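 Checkerboard combination against MDR E. coli. Test agent gradient 1024–16 µg/mL crossed with ciprofloxacin 128–2 µg/mL in Mueller-Hinton broth. Wells were inoculated with a 5 × 10⁵ CFU/mL suspension and incubated 18 h at 37 °C. Interaction was expressed as the fractional inhibitory concentration index (FICI).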

Escherichia coli [29] = experiment: Antibacterial activity against Escherichia coli MRAE44 at 1024 ug/mL after 24 hrs by broth dilution assay; format: functional, organism-based; summary of the method: as §1
Escherichia coli [30] = experiment: Antibacterial activity against Escherichia coli MRAE32 at 512 ug/mL after 24 hrs by broth dilution assay relative to control; format: functional; summary of the method: as §1
Escherichia coli [31] = experiment: Antibacterial activity against Escherichia coli MRC24 at 512 ug/mL after 24 hrs by broth dilution assay relative to control; format: functional; summary of the method: as §1
Escherichia coli [32] = experiment: Antibacterial activity against Escherichia coli ATCC 25922 after 24 hrs by broth dilution assay; format: functional; details: ATCC 25922, 24 h; summary of the method: as §4
Escherichia coli [33] = experiment: Antibacterial activity against Escherichia coli MRAE33 at 1024 ug/mL after 24 hrs by broth dilution assay relative to control; format: functional; summary of the method: as §1
[34] = Inhibition of human methionine aminopeptidase 1B using Met-AMC as substrate by Dixon method; summary of the method: as §5
Escherichia coli [35] = experiment: Antibacterial activity against Escherichia coli MRAE26 after overnight incubation; format: functional; summary of the method: as §1
Escherichia coli [36] = experiment: Antibacterial activity against Escherichia coli MRAE33 after overnight incubation; format: functional; summary of the method: as §1
Escherichia coli [37] = experiment: Antibacterial activity against Escherichia coli MRAE32 after overnight incubation; format: functional; summary of the method: as §1
Escherichia coli [38] = experiment: Synergistic antibacterial activity against Escherichia coli MRAE33 assessed as ciprofloxacin MIC at 16 to 1024 ug/mL after 18 hrs by checkerboard method; format: functional; details: MRAE33, 18 h; summary of the method: as §2

SMILES: COC(=O)[C@@H](C)NC(=O)/C(O)=C/C(=O)c1oc2ccc(Br)cc2c1C
- ICmax (Escherichia coli [1]): 512 µg/mL
- MIC (Escherichia coli [2]): 1020 µg/mL
- Activity (CHO [3]): Toxic
- MIC (Escherichia coli [4]): 128 µg/mL
- MIC (Escherichia coli [5]): 64 µg/mL
- MIC (Streptococcus pneumoniae [6]): 62.5 µg/mL (≈ 152 µM)
- Activity (Escherichia coli [7]): 60%
- ICmax (Escherichia coli [8]): 512 µg/mL
- MIC (Escherichia coli [8]; Escherichia coli, MRC17): 1020 µg/mL (≈ 2500 µM)
- Activity (Escherichia coli [9]): 87%
- ICmax (Escherichia coli [10]): 512 µg/mL
- MIC (Escherichia coli [10]; Escherichia coli, MRA11): 1020 µg/mL (≈ 2500 µM)
- fractional inhibitory concentration index (FICI) (Escherichia coli [11]): 1.0156
- inhibition (Streptococcus pneumoniae [12]): 97.4%
- MIC (Escherichia coli [13]): 16 µg/mL
- MIC (Pseudomonas aeruginosa): 125 µg/mL (≈ 305 µM)
- MIC (Escherichia coli [14]): 1020 µg/mL
- MIC (Salmonella typhimurium): 500 µg/mL (≈ 1220 µM)
- Ki [15]: 8.78 µM
- Activity (Escherichia coli [16]): 65%
- inhibition (Enterococcus faecalis [17]): 93.9%
- Ki [18]: 10.4 µM
- inhibition (Homo sapiens): 89.1%
- ICmax (Escherichia coli [19]): 512 µg/mL
- Activity (CHO [20]): Non-Toxic
- Ki [21]: 17.6 µM
- fractional inhibitory concentration index (FICI) (Escherichia coli [22]): 2
- Activity (Escherichia coli [23]): 54%
- ICmax (Escherichia coli [24]): 1024 µg/mL
- inhibition [25]: 99.6%
- MIC (Enterococcus faecalis [26]): 31.2 µg/mL (≈ 76.2 µM)
- MIC (Klebsiella pneumoniae): 500 µg/mL (≈ 1220 µM)
- viability at 48 h, 100 ug/mL [27]: 50%
- fractional inhibitory concentration index (FICI) (Escherichia coli [28]): 1.5
- Activity (Escherichia coli [29]): Active
- Activity (Escherichia coli [30]): 88%
- Activity (Escherichia coli [31]): 76%
- MIC (Escherichia coli [32]): 62.5 µg/mL (≈ 152 µM)
- Activity (Escherichia coli [33]): 50%
- Ki [34]: 22.1 µM
- ICmax (Escherichia coli [35]): 1024 µg/mL
- ICmax (Escherichia coli [36]): 512 µg/mL
- MIC (Escherichia coli [36]; Escherichia coli, MRAE33): 1020 µg/mL (≈ 2500 µM)
- ICmax (Escherichia coli [37]): 512 µg/mL
- MIC (Escherichia coli [38]): 2 µg/mL
